Legend:
Rattus norvegicus [1] = test: Total clearance in rat assessed as (E)-3-(4-(1-(2-(5-chloropyrimidin-2-yl)-3-cyclopentyl-1-methyl-1H-indole-6-carboxamido)cyclobutanecarboxamido)-2-ethoxyphenyl)acrylic acid at 2 mg/kg, iv; conditions: in vivo
Rattus norvegicus [2] = test: AUC in rat plasma assessed as (E)-3-(4-(1-(2-(5-chloropyrimidin-2-yl)-3-cyclopentyl-1-methyl-1H-indole-6-carboxamido)cyclobutanecarboxamido)-2-ethoxyphenyl)acrylic acid at 10 mg/kg, po using 0.5% Methyl cellulose, 0.3% Tween-80, 1% N-methylpyrrolidone in water vehicle; assay type: ADME, organism-based; set-up: dose 10 mg/kg, route oral; conditions: in vivo
Procedure, shortened: (§1)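 Fasted rats were given a single 10 mg/kg oral dose, with n = 3 per dose and route. Plasma was extracted by solid-phase extraction. Analysis used HPLC with diode-array UV (200–400 nm, peak height at best S/N) or LC/MS. Calibration standards were made in blank plasma, with LOQ 7–14 ng/mL. Parameters came from noncompartmental analysis.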

Rattus norvegicus [3] = test: Cmax in rat plasma assessed as (E)-3-(4-(1-(2-(5-chloropyrimidin-2-yl)-3-cyclopentyl-1-methyl-1H-indole-6-carboxamido)cyclobutanecarboxamido)-2-ethoxyphenyl)acrylic acid at 10 mg/kg, po using 0.5% Methyl cellulose, 0.3% Tween-80, 1% N-methylpyrrolidone in water vehicle; assay type: ADME, organism-based; set-up: dose 10 mg/kg, route oral; conditions: in vivo
Procedure, shortened: as §1

Rhesus monkey = test: AUC in monkey assessed as (E)-3-(4-(1-(2-(5-chloropyrimidin-2-yl)-3-cyclopentyl-1-methyl-1H-indole-6-carboxamido)cyclobutanecarboxamido)-2-ethoxyphenyl)acrylic acid at 10 mg/kg using 10.6% PEG400, 5.4% Cremophor EL, 2.6% Labrasol, 1.4% Capmul MCM in water (80%) vehicle; assay type: ADME, organism-based, Macaca mulatta, Plasma; set-up: dose 10 mg/kg; conditions: in vivo
Rattus norvegicus [4] = test: Mean residence time in rat assessed as (E)-3-(4-(1-(2-(5-chloropyrimidin-2-yl)-3-cyclopentyl-1-methyl-1H-indole-6-carboxamido)cyclobutanecarboxamido)-2-ethoxyphenyl)acrylic acid at 2 mg/kg, iv; assay type: ADME, organism-based; set-up: dose 2 mg/kg, route intravenous; conditions: in vivo
Procedure, shortened: (§2)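 Overnight-fasted rats received 2 mg/kg IV in 70% PEG400:30% water, n = 3. Plasma parent drug was quantified after solid-phase extraction by HPLC-UV or LC/MS against blank-plasma calibration standards (LOQ 7–14 ng/mL). Noncompartmental analysis gave the PK parameters.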

Rattus norvegicus [5] = test: Cmax in rat plasma assessed as (E)-3-(4-(1-(2-(5-chloropyrimidin-2-yl)-3-cyclopentyl-1-methyl-1H-indole-6-carboxamido)cyclobutanecarboxamido)-2-ethoxyphenyl)acrylic acid at 10 mg/kg, po using 10.6% PEG400, 5.4% Cremophor EL, 2.6% Labrasol, 1.4% Capmul MCM in water (80%) vehicle; assay type: ADME, organism-based; set-up: dose 10 mg/kg, route oral; conditions: in vivo
Procedure, shortened: as §1

Rattus norvegicus [6] = test: AUC in rat assessed as (E)-3-(4-(1-(2-(5-chloropyrimidin-2-yl)-3-cyclopentyl-1-methyl-1H-indole-6-carboxamido)cyclobutanecarboxamido)-2-ethoxyphenyl)acrylic acid at 2 mg/kg, iv; assay type: ADME, organism-based, Plasma; set-up: dose 2 mg/kg, route intravenous; conditions: in vivo
Procedure, shortened: as §2

Canis familiaris = test: AUC in dog assessed as (E)-3-(4-(1-(2-(5-chloropyrimidin-2-yl)-3-cyclopentyl-1-methyl-1H-indole-6-carboxamido)cyclobutanecarboxamido)-2-ethoxyphenyl)acrylic acid at 10 mg/kg using 10.6% PEG400, 5.4% Cremophor EL, 2.6% Labrasol, 1.4% Capmul MCM in water (80%) vehicle; assay type: ADME, organism-based, Canis lupus familiaris, Plasma; set-up: dose 10 mg/kg; conditions: in vivo
[7] = Permeability across human Caco2 cells; assay type: ADME, cell-based; conditions: Caco-2
Rattus norvegicus [8] = test: AUC in rat assessed as (E)-3-(4-(1-(2-(5-chloropyrimidin-2-yl)-3-cyclopentyl-1-methyl-1H-indole-6-carboxamido)cyclobutanecarboxamido)-2-ethoxyphenyl)acrylic acid at 10 mg/kg, po using 10.6% PEG400, 5.4% Cremophor EL, 2.6% Labrasol, 1.4% Capmul MCM in water (80%) vehicle; assay type: ADME, organism-based, Plasma; set-up: dose 10 mg/kg, route oral; conditions: in vivo
Procedure, shortened: as §1

Rattus norvegicus [9] = test: AUC in rat plasma assessed as (E)-3-(4-(1-(2-(5-chloropyrimidin-2-yl)-3-cyclopentyl-1-methyl-1H-indole-6-carboxamido)cyclobutanecarboxamido)-2-ethoxyphenyl)acrylic acid at 10 mg/kg, po using 10.6% PEG400, 5.4% Cremophor EL, 2.6% Labrasol, 1.4% Capmul MCM in water (80%) vehicle; assay type: ADME, organism-based; set-up: dose 10 mg/kg, route oral; conditions: in vivo
Procedure, shortened: as §1

## CCOc1cc(NC(=O)C2(NC(=O)c3ccc4c(C5CCCC5)c(-c5ncc(Cl)cn5)n(C)c4c3)CCC2)ccc1/C=C/C(=O)O
Rattus norvegicus [1]
  CL: 2.6 mL/min/kg
Rattus norvegicus [2]
  AUC: 25.5 µM·h
Rattus norvegicus [3]
  Cmax: 7.4 µM
Rhesus monkey
  AUC: 53 µM·h
Rattus norvegicus [4]
  MRT: 2.5 h
Rattus norvegicus [5]
  Cmax: 2.1 µM
Rattus norvegicus [6]
  AUC: 20.1 µM·h
Canis familiaris
  AUC: 76 µM·h
[7]
  Papp: 13 ×10⁻⁶ cm/s
Rattus norvegicus [8]
  AUC: 19.3 µM·h
Rattus norvegicus [9]
  AUC: 7.5 µM·h
